S100A4 MyoIIA – blocks human S100A4 binding to myosin IIA peptide. AID 652163. S100A4/TAMRA-MyoIIA peptide fluorescence polarization. inhibition, % at 10.7 µM. hit rate 0.14% among 360,000;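 active = mean inhibition of at least 70% across replicates, with every replicate also reaching that level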
Target sequence (P26447 whole entry, looked up): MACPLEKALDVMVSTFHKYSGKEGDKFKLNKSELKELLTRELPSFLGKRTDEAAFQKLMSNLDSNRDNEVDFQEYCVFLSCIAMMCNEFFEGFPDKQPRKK
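assay system = human S100A4 monomer with TAMRA-labelled myosin IIA peptide | also added = labelled myosin peptide probe, 5 nM | incubation = 5 min between mix addition and reading | control set = DMSO and TFP controls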
DENV2 CPE – DENV2-induced cell death inhibition. DENV2-infected cells, cytopathic effect rescue, plate reader. CPE inhibition, % at 9.99 µM. hit rate 1.7% among 350,000. AID 651640; in the data active = CPE inhibition above about 20%, passing the limit was not always enough; tested in BHK-21 cells;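 note: 0% = median of neutral control wells and 100% = median of positive control wells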
SIRT5 block – sirtuin-5 (human) deacylase inhibition; hit rate 1.1% among 330,000; AID 652115; Q9NXA8; Purified SirT5, succinyl-peptide AMC, trypsin-coupled fluorescence; inhibition, % at 15 µM; in the data active = inhibition above about 15%
Target sequence (Q9NXA8 whole entry, looked up): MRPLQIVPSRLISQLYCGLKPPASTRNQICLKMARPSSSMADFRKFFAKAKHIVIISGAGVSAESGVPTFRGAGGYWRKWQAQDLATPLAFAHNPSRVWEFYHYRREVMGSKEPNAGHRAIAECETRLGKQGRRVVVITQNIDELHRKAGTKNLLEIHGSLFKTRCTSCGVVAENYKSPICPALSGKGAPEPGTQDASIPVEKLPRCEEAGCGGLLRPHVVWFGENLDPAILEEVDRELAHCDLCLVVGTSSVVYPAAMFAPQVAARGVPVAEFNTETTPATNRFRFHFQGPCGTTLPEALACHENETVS
ERAP1 inh – ERAP1 (human) enzyme inhibition; Q9NZ08; inhibition, % at 10.7 µM; AID 652197; recombinant ERAP1, Leu-AMC fluorescence, 60 min; hit rate 0.15% among 340,000;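 active = mean replicate inhibition of at least 30%, or all replicates individually reaching that 30% level; inactive = mean below 30% and not every replicate reaching it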;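 note: 0% = neutral control wells and 100% = L-leucinethiol positive control wells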
CAL PDZ FP-1 – blocks peptide binding to the human CAL PDZ domain | purified CAL PDZ, TMR-peptide fluorescence polarization, 1 h | inhibition, % at 24.9 µM | hit rate 0.92% among 300,000;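 active = mean inhibition of at least 30% with at least half of replicates also reaching 30%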;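 note: 0% = DMSO neutral control and 100% = excess unlabeled competitor peptide PRC23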
CAL PDZ FP-2 – inhibitors of human CAL PDZ peptide binding; inhibition, % at 20 µM; Q9HD26; purified CAL PDZ, TMR-peptide fluorescence polarization, 1 h; hit rate 0.02% among 330,000;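 active = highest replicate inhibition of at least 40%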;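 note: plate controls were DMSO neutral control wells for no effect and unlabeled competitor peptide control wells for full effect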
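Material: tagged CAL PDZ domain; buffer or medium: 25 mM sodium phosphate pH 7.4, 150 mM NaCl, TCEP, IgG, Thesit; compound dosing: single point, 20 µM; schedule: 1 h incubation at room temperature before polarization reading; measured by: FP readout, S and P plane fluorescence; read-out basis: percent inhibition from loss of millipolarization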
* hit, by the source's call; / = no result shown; ! = not active in a repeat. Hits are enriched below; roughly 2.9% of the tested compounds scored in any of these assays.

SMILES | S100A4 MyoIIA | DENV2 CPE | SIRT5 block | ERAP1 inh | CAL PDZ FP-1 | CAL PDZ FP-2
Cc1oc2c(c(C)cc3oc(=O)c(CC(=O)N[C@@H](CC(C)C)C(=O)O)c(C)c32)c1C | -9 | 4 | -4 | 15 | -8 | -4
CCC(=O)N1CC2(C1)[C@@H](c1ccccc1)[C@@H](CO)N2Cc1ccccc1F | -8 | 24* | -1 | -3 | / | /
COc1ccc2c3c(n(C)c2c1)[C@@H](CO)N(C(=O)NC1CCCCC1)CC31CN(C)C1 | -10 | 32* | 2 | -3 | / | /
O=C(CN1CCN(c2cccc(C(F)(F)F)c2)CC1)N(C1CC1)C1CCS(=O)(=O)C1 (centres undefined) | -4 | 3 | -4 | -4 | -1 | -3
Cc1cc(NC(=O)c2ccc([N+](=O)[O-])cc2)n(CCC#N)n1 | -7 | 43* | -1 | 5 | 0 | -1
CCCCn1c(N)c(N(CCOC)C(=O)c2c(CC)noc2C)c(=O)[nH]c1=O | -18 | 7 | 20* | 1 | -3 | -1
C=C1C[C@H](O[C@@H]2O[C@H](CO)[C@@H](O)[C@H](O)[C@H]2O)[C@@H]2[C@H](OC(=O)[C@H]2C)[C@H]2[C@H](C)[C@H](O)C[C@@H]12 | -4 | 55* | / | / | 1 | -1
Cc1cccn2c(=O)c3cc(C(=O)NCc4cccnc4)c(=N)n(CC4CCCO4)c3nc12 (centres undefined) | -2 | 15 | -116 | 86* | -2 | 0
COc1ccc(NC(=O)N(C)C[C@@H]2Oc3cc(C#CCN(C)C)ccc3S(=O)(=O)N([C@H](C)CO)C[C@@H]2C)cc1 | -10 | -6 | 0 | 1 | / | /
C[C@H](CO)N1C[C@H](C)[C@@H](CN(C)C(=O)Nc2cccc3ccccc23)Oc2c(NC(=O)Nc3ccc4c(c3)OCO4)cccc2C1=O | 3 | 1 | 1 | 0 | / | /
CSc1nsc(SCC(=O)NCc2ccccc2)n1 | -5 | -1 | -2 | 9 | 1 | -1
CS(=O)(=O)N1[C@H](CO)[C@@H](c2ccc(C#CC3CC3)cc2)[C@@H]1C#N | -1 | 26* | 2 | 2 | / | /
Cc1ccc(NC(=O)COCC(=O)Nc2ccc(F)cc2)cc1 | -2 | 1 | 24* | 1 | -1 | -30
CO[C@H]1CN(C)C(=O)c2ccc(NC(=O)Nc3cccc(F)c3)cc2OC[C@H](C)N(C(=O)Nc2c(C)noc2C)C[C@H]1C | -2 | 6 | / | 1 | / | /
C[C@H]1CN([C@@H](C)CO)C(=O)c2cc(-c3cccc(C(=O)N(C)C)c3)cnc2O[C@@H]1CN(C)S(=O)(=O)c1ccccc1 | 5 | 5 | 6 | 1 | / | /
CC(C)(C)N(Cc1ccccc1)C(=O)c1ccc(Br)o1 | 1 | 0 | 19* | -1 | -1 | -3
Cc1ccc(NC(=O)c2cc(-c3cc(Cl)ccc3C)n[nH]2)cc1NS(C)(=O)=O | 0 | 27* | / | 9 | / | /
CC(C)NC(=O)N(C)C[C@H]1Oc2ccc(NC(=O)Cc3ccccc3)cc2C(=O)N([C@H](C)CO)C[C@@H]1C | -1 | 52*! | 20*! | -3 | -3 | 1
COCCOC(=O)N1C(=O)[C@@]2(c3cc(C#Cc4ccc(OC)cc4)ccc31)[C@H](C(=O)NC[C@H](O)c1ccccc1)[C@H]1C(=O)O[C@H](c3ccccc3)[C@H](c3ccccc3)N1[C@@H]2c1ccc(O)cc1 | 11 | -7 | -1 | 0 | / | /
CCOc1ccccc1-n1nnnc1SCC(=O)NC(=O)NCc1ccco1 | / | / | / | / | -1 | -2
Nc1nnc(N)c2ccccc12 | -3 | -2 | -1 | -1 | 57* | -1
CCS(=O)(=O)c1ccc2oc(Nc3ccc(OC)cc3)nc2c1 | -1 | 3 | -2 | -4 | 1 | 1
Cc1noc(C)c1NC(=O)N(C)C[C@@H]1Oc2ccc(NS(=O)(=O)c3cn(C)cn3)cc2C(=O)N([C@H](C)CO)C[C@@H]1C | -23 | -3 | -4 | -4 | / | /
COc1ccc(C#Cc2ccc3c(c2)[C@]2(C(=O)N3)[C@H](C(=O)N3CCN(c4ncccn4)CC3)[C@H]3C(=O)O[C@H](c4ccccc4)[C@H](c4ccccc4)N3[C@@H]2c2ccc(OCCO)cc2)cc1 | 37 | -8 | 23* | 2 | / | /
CO[C@H]1CN(C)C(=O)c2cc(C#N)ccc2OCC[C@H]2CC[C@@H](OC)[C@@H](CN(C)C(=O)[C@@H]1C)O2 | 18 | -3 | -8 | -3 | / | /
SMILES | S100A4 MyoIIA | DENV2 CPE | SIRT5 block | ERAP1 inh | CAL PDZ FP-1 | CAL PDZ FP-2
C[C@@H]1CN([C@H](C)CO)C(=O)c2cc(-c3ccc(F)cc3)cnc2O[C@H]1CN(C)Cc1cncnc1 | 107* | 5 | 3 | -4 | / | /
C[C@@H](NC(=O)C[C@H]1CC[C@H]2[C@@H](COC[C@@H](O)CN2Cc2ccc(C(F)(F)F)cc2)O1)c1ccccc1 | -4 | -1 | 17* | -1 | / | /
COc1ccccc1-c1cc(-c2ccccc2)nc(SCC(=O)O)c1C#N | 1 | 0 | -1 | 42* | -2 | -9
C[C@@H]1CCCCO[C@H](CN(C)CC2CCCCC2)[C@H](C)CN([C@@H](C)CO)C(=O)c2cc(NS(=O)(=O)c3ccc(F)cc3)ccc2O1 | 2 | -9 | 14 | 1 | / | /
CC(=O)N(C)C[C@@H]1Oc2ncc(C#Cc3ccccc3)cc2C(=O)N([C@@H](C)CO)C[C@H]1C | 4 | -9 | 1 | -1 | / | /
O=C(NC[C@H]1CC[C@H]2[C@H](CN2Cc2nccs2)O1)C1CCC1 | -3 | 10 | 4 | 2 | / | /
CCn1c(SCC(=O)Nc2cc(C)on2)nnc1-c1cccc(C)c1 | 6 | 4 | 0 | 1 | 48* | 0
COc1ccc2c3c(n(C)c2c1)[C@H](CO)N(C(=O)CC1CC1)CC31CCN(C(=O)C2CC2)CC1 | -5 | 3 | -4 | 0 | / | /
CCOc1ccc(OCc2ccc(C(=O)N3CCCC(C)C3)cc2)cc1 (centres undefined) | 29 | 1 | 0 | 1 | -4 | -3
Cc1sc2cc3c(c(C(=O)c4ccccc4)[n+]2c1C)-c1cccc2cccc-3c12 | 7 | 36* | 1 | 5 | / | /
O=C(O)CC(Sc1n[nH]c(=S)s1)C(=O)O (centres undefined) | -2 | 5 | 7 | 34* | -5 | 1
O=C(COC(=O)CNC(=O)c1ccccc1Cl)NC1CCCC1 | -1 | -7 | / | 4 | -2 | 0
O=C1CNC[C@H]2[C@@H](c3ccc(C#CC4CCCCC4)cc3)[C@@H](CO)N12 | -10 | -13 | 0 | -5 | / | /
COC(=O)C1=C(C)N(Cc2cccc(C(F)(F)F)c2)C(=NCC2CC2)NC1c1ccc(F)cc1 (centres undefined) | -5 | 61* | -3 | 3 | / | /
CC=Cc1ccc2n(c1=O)C[C@H]1[C@H](CO)[C@@H](C(=O)NCC3CC3)N(Cc3ccccc3)[C@@H]21 (mixture of isomers) | -14 | 6 | 1 | -1 | / | /
C[C@@H]1CN([C@H](C)CO)C(=O)c2cccc(NS(=O)(=O)c3cccs3)c2O[C@@H]1CN(C)C | -5 | 12 | 3 | 0 | / | /
COc1cccc(CN2CC3(CCN(C)CC3)c3c(n(C)c4cc(OC)ccc34)[C@@H]2CO)c1 | 4 | 11 | 1 | 4 | / | /
CC(=O)N[C@@H]1C[C@@H]2O[C@H](CO)CC[C@@H]2O[C@@H]1CCc1ccc(C#CC2(O)CCCC2)cc1 | 6 | 21* | 0 | / | / | /

Compound activity (PubChem BioAssay)
